The results in this text go back to ChEMBL document CHEMBL1154304, “Triterpenoids and flavonoids from celery (Apium graveolens)” (J Nat Prod, 2009).

Usually IC50 stands for the concentration needed to halve the response being measured.

The assay has as its system RAW264.7. Briefly: Antiinflammatory activity against mouse RAW264.7 cells assessed as inhibition of LPS-induced nitrite accumulation after 24 hrs by Griess reagent method. The conditions noted are these: RAW264.7, 24 h. Type of assay: functional, cell-based. Summed up: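 RAW 264.7 mouse macrophages in RPMI 1640 with 10% heat-inactivated FBS, penicillin/streptomycin, seeded at 1×10^5 cells/well, adhered 2 h at 37 °C, 5% CO₂. LPS 1 μg/mL for 24 h with or without compounds in DMSO (0.2% v/v final). Nitrite in supernatant read with Griess reagent against sodium nitrite standards (0–100 μM). Inhibition is relative to LPS-only and untreated wells. MTT viability check run in parallel. Triplicate, mean ± SD of three experiments.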
On the technique in general: The Griess reaction detects nitrite, a stable product of nitric oxide.
As to `C[C@H]1[C@H](C)C(=O)C[C@]2(C)C[C@H](O)[C@]3(C)C(=CC(=O)[C@@H]4[C@@]5(C)C[C@H](O[C@@H]6O[C@H](CO)[C@@H](O)[C@H](O)[C@H]6O)[C@H](O)C(C)(C)[C@@H]5CC[C@]43C)[C@H]12`, the IC50 was more than 20 µM.

Regarding `C[C@H]1[C@H](C)C(=O)C[C@]2(C)C[C@H](O)[C@]3(C)C(=CC(=O)[C@@H]4[C@@]5(C)CC[C@H](O)[C@](C)(CO[C@@H]6O[C@H](CO)[C@@H](O)[C@H](O)[C@H]6O)[C@@H]5CC[C@]43C)[C@H]12`, the IC50 was more than 20 µM.

For `CC1(C)C[C@H]2C3=CC(=O)[C@@H]4[C@@]5(C)CC[C@H](O)[C@](C)(CO[C@@H]6O[C@H](CO)[C@@H](O)[C@H](O)[C@H]6O)[C@@H]5CC[C@@]4(C)[C@]3(C)[C@@H](O)C[C@@]2(C)CC1=O`, the IC50 was more than 20 µM.

Regarding `COc1cc(/C=C/C(=O)OC[C@@]2(O)CO[C@@H](O[C@H]3[C@H](Oc4cc(O)c5c(=O)cc(-c6ccc(O)cc6)oc5c4)O[C@H](CO)[C@@H](O)[C@@H]3O)[C@@H]2O)ccc1O`, the IC50 was more than 20 µM.

`COc1cc(/C=C/C(=O)OC[C@@]2(O)CO[C@@H](O[C@H]3[C@H](Oc4cc(O)c5c(=O)cc(-c6ccc(O)c(OC)c6)oc5c4)O[C@H](CO)[C@@H](O)[C@@H]3O)[C@@H]2O)ccc1O`: the IC50 was more than 20 µM.

In the case of `COc1cc(/C=C/C(=O)OC[C@@]2(O)CO[C@@H](O[C@H]3[C@H](Oc4cc(O)c5c(=O)cc(-c6ccc(O)c(O)c6)oc5c4)O[C@H](CO)[C@@H](O)[C@@H]3O)[C@@H]2O)ccc1O`, the IC50 was more than 20 µM.

`O=C1C[C@@H](c2ccc(O)cc2)Oc2cc(O[C@@H]3O[C@H](CO)[C@@H](O)[C@H](O)[C@H]3O[C@@H]3OC[C@](O)(CO)[C@H]3O)cc(O)c21`: the IC50 is more than 20 µM.

`COc1cc(-c2cc(=O)c3c(O)cc(O[C@@H]4O[C@H](CO)[C@@H](O)[C@H](O)[C@H]4O)cc3o2)ccc1O`: the IC50 is more than 20 µM.

With `O=c1cc(-c2ccc(O)cc2)oc2cc(O)cc(O)c12` [APIGENIN], the IC50 is 6.7 µM.

As to `O=c1cc(-c2ccc(O)cc2)oc2cc(O[C@@H]3O[C@H](CO)[C@@H](O)[C@H](O)[C@H]3O)cc(O)c12` [APIGETRIN], the IC50 is more than 20 µM.

Turning to `O=c1cc(-c2ccc(O)cc2)oc2cc(O[C@@H]3O[C@H](CO)[C@@H](O)[C@H](O)[C@H]3O[C@@H]3OC[C@](O)(CO)[C@H]3O)cc(O)c12` [APIIN], the IC50 is more than 20 µM.

As for `COc1cc(-c2cc(=O)c3c(O)cc(O)cc3o2)ccc1O` [CHRYSOERIOL], the IC50 stood at 14.2 µM.

Regarding `COc1cc(/C=C/C(=O)CC(=O)/C=C/c2ccc(O)c(OC)c2)ccc1O` [CURCUMIN], the half-inhibitory concentration (IC50) was found to be 8.3 µM.

For `O=c1cc(-c2ccc(O)c(O)c2)oc2cc(O[C@@H]3O[C@H](CO)[C@@H](O)[C@H](O)[C@H]3O)cc(O)c12` [GALUTEOLIN], the IC50 is more than 20 µM.

In the case of `O=c1cc(-c2ccc(O)c(O)c2)oc2cc(O)cc(O)c12` [LUTEOLIN], the IC50 worked out at 7.5 µM.

As for `O=c1c(O)c(-c2ccc(O)c(O)c2)oc2cc(O)cc(O)c12` [QUERCETIN], the IC50 stood at 11.4 µM.
